This passage reports IC50 and inhibition results from ChEMBL document CHEMBL4371044, “Celastrol Promotes Weight Loss in Diet-Induced Obesity by Inhibiting the Protein Tyrosine Phosphatases PTP1B and TCPTP in the Hypothalamus” (J Med Chem, 2018).

The structures appear in SMILES notation. The source made the active and inactive calls. No cut-off for these calls is given here.

Assay [1] deals with T1, Tyrosine-protein phosphatase non-receptor type 2 (Homo sapiens, UniProt P17706).
T1 sequence (P17706 whole entry): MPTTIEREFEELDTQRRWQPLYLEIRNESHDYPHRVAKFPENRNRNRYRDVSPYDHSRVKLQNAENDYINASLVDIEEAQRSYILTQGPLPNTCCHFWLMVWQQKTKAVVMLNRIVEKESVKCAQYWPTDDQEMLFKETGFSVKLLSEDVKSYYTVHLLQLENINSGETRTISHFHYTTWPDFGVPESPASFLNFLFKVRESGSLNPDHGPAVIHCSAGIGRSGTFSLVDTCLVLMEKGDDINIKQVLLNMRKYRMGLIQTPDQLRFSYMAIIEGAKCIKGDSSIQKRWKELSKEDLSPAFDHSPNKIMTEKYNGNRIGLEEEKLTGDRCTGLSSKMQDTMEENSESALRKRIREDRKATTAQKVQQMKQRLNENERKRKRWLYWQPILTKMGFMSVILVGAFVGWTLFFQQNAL
The experiment in a line: Inhibition of human N-terminal His6-tagged TCPTP catalytic domain (1 to 336 residues) expressed in Escherichia coli strain Rosetta2 (DE3) using DiFMUP as substrate preincubated for 10 mins followed by substrate addition and measured after 10 mins by fluorescence assay. An outline of the steps:
(§1)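 Tag-cleaved, SEC-purified enzyme at 1 nM, preincubated 10 min with compound at 15 concentrations from 0–500 μM (5% DMSO final) in 25 mM Bis-Tris propane pH 7.5, 50 mM NaCl, 2 mM EDTA. DiFMUP added at each construct's Km (10, 7, 10, 9 μM for PTP1B1−298, PTP1B1−393, TCPTP1−296, TCPTP1−336). Read ex 358/em 455 nm continuously 10 min at 37 °C; triplicate; log(inhibitor)-response fit.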

The target in assay [2] is T2, Tyrosine-protein phosphatase non-receptor type 1 (Homo sapiens, UniProt P18031).
T2 sequence (P18031 whole entry): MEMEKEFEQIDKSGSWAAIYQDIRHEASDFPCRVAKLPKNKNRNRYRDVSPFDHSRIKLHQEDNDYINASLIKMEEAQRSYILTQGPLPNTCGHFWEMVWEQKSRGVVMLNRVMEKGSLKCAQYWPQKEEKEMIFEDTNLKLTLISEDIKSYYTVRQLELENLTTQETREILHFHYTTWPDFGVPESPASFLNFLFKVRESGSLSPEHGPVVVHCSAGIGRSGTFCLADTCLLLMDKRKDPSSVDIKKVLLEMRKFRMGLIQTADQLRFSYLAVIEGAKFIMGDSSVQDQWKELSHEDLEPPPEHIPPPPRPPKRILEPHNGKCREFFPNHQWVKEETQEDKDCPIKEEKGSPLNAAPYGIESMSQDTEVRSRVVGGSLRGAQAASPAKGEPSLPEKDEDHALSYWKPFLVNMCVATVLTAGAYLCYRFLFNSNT
Briefly: Inhibition of human N-terminal His6-tagged PTP1B catalytic domain (1 to 393 residues) expressed in Escherichia coli strain Rosetta2 (DE3) using DiFMUP as substrate preincubated for 10 mins followed by substrate addition and measured after 10 mins by fluorescence assay. An outline of the steps: as §1

The target of assay [3] is T3, Tyrosine-protein phosphatase non-receptor type 1 (Homo sapiens) (UniProt P18031).
T3 sequence (whole entry): T2 sequence (P18031 whole entry)
The experiment in a line: Inhibition of human N-terminal His6-tagged PTP1B catalytic domain (1 to 393 residues) expressed in Escherichia coli strain Rosetta2 (DE3) at 500 uM using DiFMUP as substrate preincubated for 10 mins followed by substrate addition and measured after 10 mins by fluorescence assay.

For assay [4], the target named is T4, Tyrosine-protein phosphatase non-receptor type 2 (Homo sapiens) (UniProt P17706).
T4 sequence (whole entry): T1 sequence (P17706 whole entry)
Briefly: Inhibition of human N-terminal His6-tagged TCPTP catalytic domain (1 to 336 residues) expressed in Escherichia coli strain Rosetta2 (DE3) at 500 uM using DiFMUP as substrate preincubated for 10 mins followed by substrate addition and measured after 10 mins by fluorescence assay.

A word on the IC50: it is the midpoint of a concentration-inhibition curve. Low readings indicate greater potency in that assay, high ones weaker potency in that assay. As for `Nc1ccc(NC(=O)C(=O)O)cc1`, the IC50 in assay [1] was 478 µM; in assay [2], 910 µM.
As to `CC1=C(CO)C(=O)O[C@@H]([C@@H](C)[C@H]2CC[C@H]3[C@@H]4C[C@H]5O[C@]56[C@@H](O)C=CC(=O)[C@]6(C)[C@H]4CC[C@]23C)C1`, the inhibition entry in assay [3] and in assay [4] was “inactive” each time.
As to `Cc1c(O)c(O)cc2c1CC=C1[C@@]2(C)CC[C@@]2(C)[C@@H]3C[C@](C)(C(=O)O)CC[C@]3(C)CC[C@]12C`, the inhibition result in assay [3] and in assay [4] was “Active” in each case.
